Experimental data taken from ChEMBL document CHEMBL4831479, “Discovery of Novel Thiophene-arylamide Derivatives as DprE1 Inhibitors with Potent Antimycobacterial Activities” (J Med Chem, 2021).
In brackets after ≈: the same amount, converted by molar mass.

What was measured:
[1] = system: Mycobacterium tuberculosis; test: Antitubercular activity against Mycobacterium tuberculosis H37Rv assessed as bacterial growth inhibition incubated for 7 days by microplate Alamar blue assay; type: functional; settings: 168 h, time 7 day
Method in brief: (§1)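 MABA: H37Rv or clinical isolates grown to late log phase in 7H9 with 0.2% glycerol, 0.05% Tween 80, 10% ADC; washed, filtered 8 μm, frozen. 2 × 10⁵ CFU per well with twofold compound dilutions, 37 °C; day 7 Tween 80 plus Alamar blue, 16–24 h more, fluorescence ex 530/em 590. MIC = lowest concentration giving ≥90% fluorescence reduction versus bacterium-only controls; RFP, INH, TCA1 controls.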

[2] = system: HepG2; test: Cytotoxicity against human HepG2 cells assessed as reduction in cell viability measured after 48 hrs by MTT assay; type: cell-based; settings: HepG2, 48 h
Method in brief: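 Threefold serial dilutions gave final concentrations of 64 to 0.26 μg/mL. After 48 h at 37 °C, monolayers were washed with warm HBSS and given fresh medium plus MTT for 4 h. Absorbance was read at 492 nm. IC₅₀ is the concentration giving 50% growth inhibition versus the untreated control.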

[3] = Selectivity index, ratio of IC50 for African green monkey Vero cells to MIC for antitubercular activity against Mycobacterium tuberculosis H37Rv; type: toxicity; settings: read-out: Selectivity Index
[4] = system: Mycobacterium tuberculosis; test: Antimycobacterial activity against Mycobacterium tuberculosis H37Rv infected in mouse J774.1 cells assessed as change in bacterial colony forming units at 10 ug/ml incubated for 3 days; type: functional; settings: dose 10 µg/ml; time 3 day
Method in brief: (§2)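 Mouse J774A.1 macrophages infected with M. tuberculosis H37Rv, treated 3 days at final 10 or 5 μg/mL; rifampicin control at 5 μg/mL. Intracellular log10 CFU counted; Δlog10 CFU = untreated minus treated. Triplicate, at least three separate experiments.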

[5] = system: Mycobacterium tuberculosis; test: Antimycobacterial activity against Mycobacterium tuberculosis H37Rv infected in mouse J774.1 cells assessed as change in bacterial colony forming units at 5 ug/ml incubated for 3 days; type: functional; settings: dose 5 µg/ml; time 3 day; method in brief: as §2
[6] = system: Mycobacterium tuberculosis; test: Antimycobacterial activity against Mycobacterium tuberculosis H37Rv infected in mouse J774.1 cells assessed as reduction in bacterial colony forming units at 10 ug/ml incubated for 3 days (reference value: 5.52 +/- 0.18 log10CFU); type: functional; settings: dose 10 µg/ml; time 3 day; method in brief: as §2
[7] = system: Mycobacterium tuberculosis; test: Antimycobacterial activity against Mycobacterium tuberculosis H37Rv infected in mouse J774.1 cells assessed as reduction in bacterial colony forming units at 5 ug/ml incubated for 3 days (reference value: 5.52 +/- 0.18 log10CFU); type: functional; settings: dose 5 µg/ml; time 3 day; method in brief: as §2
[8] = biological target: T1, Decaprenylphosphoryl-beta-D-ribose oxidase (Mycobacterium tuberculosis (strain ATCC 25618 / H37Rv)) (UniProt P9WJF1); test: Non-covalent inhibition of DprE1 in Mycobacterium tuberculosis H37Rv measured after 7 days by microplate Alamar blue assay; settings: time 7.0 day; method in brief: as §1
T1 sequence (whole entry): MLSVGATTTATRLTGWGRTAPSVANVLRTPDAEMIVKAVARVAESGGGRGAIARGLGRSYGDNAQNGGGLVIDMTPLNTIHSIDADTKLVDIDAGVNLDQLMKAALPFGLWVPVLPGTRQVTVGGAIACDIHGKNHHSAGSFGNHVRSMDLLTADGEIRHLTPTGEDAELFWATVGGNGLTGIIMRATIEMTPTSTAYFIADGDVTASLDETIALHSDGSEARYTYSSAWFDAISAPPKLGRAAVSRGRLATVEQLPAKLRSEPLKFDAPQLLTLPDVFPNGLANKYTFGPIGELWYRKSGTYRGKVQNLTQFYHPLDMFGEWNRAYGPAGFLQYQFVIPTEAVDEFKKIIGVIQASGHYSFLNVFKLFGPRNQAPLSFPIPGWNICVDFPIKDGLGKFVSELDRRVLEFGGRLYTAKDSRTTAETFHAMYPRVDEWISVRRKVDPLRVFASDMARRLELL

[9] = Stability in mouse hepatocytes assessed as parent compound remaining at 1 uM measured after 30 mins by LC-MS/MS analysis; type: ADME, cell-based, Hepatocyte; settings: 0.5 h
Method in brief: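 Hepatocytes from male mice; metabolic stability measured as the amount of parent compound remaining. Concentrations after 30 min incubation were normalized to those at time zero.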

SMILES | MIC [1] [mg/L] | selectivity ratio [3] | Activity [4] [deltalog10CFU] | Activity [5] [deltalog10CFU] | Activity [6] [log10CFU] | Activity [7] [log10CFU] | other results
CCOC(=O)NC(=O)c1ccsc1NC(=O)c1cc(C(=O)N2CCCCC2)c[nH]1 | 137 (≈ 327 µM) |  |  |  |  |  | 
NC(=O)c1ccsc1NC(=O)c1ccc(C(=O)N2CCCCC2)cc1 | 0.2 (≈ 0.56 µM) |  |  |  |  |  | 
Cc1cccc(NC(=O)c2ccsc2NC(=O)c2ccc(C(=O)N3CCCCC3)cc2)n1 | 15.5 (≈ 34.6 µM) |  |  |  |  |  | 
CCOC(=O)NC(=O)c1ccsc1NC(=O)c1ccc(C(=O)NC2CCC(C)(C)CC2)cc1 | 0.04 (≈ 0.0848 µM) |  |  |  |  |  | 
CCOC(=O)NC(=O)c1ccsc1NC(=O)c1ccc(C(=O)N2CCCCC2)s1 |  | > 457 |  |  |  |  | IC50 [2]: > 64 mg/L
CCOC(=O)NC(=O)c1ccsc1NC(=O)c1ccc(C(=O)N2CCCCC2)cc1 |  |  | 1.07 | 0.98 | 4.45 | 4.54 | IC50 [2]: > 64 mg/L; MIC [8]: 0.055 mg/L (≈ 0.128 µM)
Cc1ccnc(NC(=O)c2ccsc2NC(=O)c2ccc(C(=O)N3CCCCC3)c(F)c2)n1 | > 32 |  |  |  |  |  | 
CCCNC(=O)c1ccc(C(=O)Nc2sccc2C(=O)NC(=O)OCC)cc1 |  | > 320 |  |  |  |  | 
CCNC(=O)NC(=O)c1ccsc1NC(=O)c1ccc(C(=O)N2CCCCC2)cc1 | 0.47 (≈ 1.1 µM) |  |  |  |  |  | 
Cc1cnc(NC(=O)c2ccsc2NC(=O)c2ccc(C(=O)N3CCCCC3)cc2)s1 | 0.19 (≈ 0.418 µM) |  |  |  |  |  | 
CCOC(=O)NC(=O)c1ccsc1NC(=O)c1coc(C(=O)N2CCCCC2)c1 | 37 (≈ 88.2 µM) |  |  |  |  |  | 
Cc1ccnc(NC(=O)c2ccsc2NC(=O)c2ccc(C(=O)N3CCCCC3)cc2)n1 | 0.03 (≈ 0.0667 µM) | > 27 |  |  |  |  | 
COC(=O)NC(=O)c1ccsc1NC(=O)c1ccc(C(=O)N2CCCCC2)cc1 | > 32 |  | 0.75 | 0.46 | 4.77 | 5.06 | IC50 [2]: > 64 mg/L; MIC [8]: 0.12 mg/L (≈ 0.289 µM)
COC(=O)NC(=O)c1ccsc1NC(=O)c1ccc(C(=O)N2CCCCC2)c(F)c1 | 1.94 (≈ 4.48 µM) |  | 0.93 | 0.77 | 4.59 | 4.75 | IC50 [2]: > 64 mg/L
O=C(Nc1sccc1C(=O)Nc1nccc(C(F)(F)F)n1)c1ccc(C(=O)N2CCCCC2)cc1 | > 32 | > 320 | 0.98 | 0.93 | 4.54 | 4.59 | 
CCOC(=O)NC(=O)c1ccsc1NC(=O)c1nc2ccccc2s1 |  | 66 | 1.16 | 0.11 | 4.36 | 4.91 | Stability [9]: 79.8%
CCOC(=O)NC(=O)c1ccsc1NC(=O)c1ccc(C(=O)N2CCCCC2)c(F)c1 |  | > 4000 | 1.34 | 1.11 | 4.18 | 4.41 | IC50 [2]: > 64 mg/L
COC(=O)C1CCN(C(=O)c2ccsc2NC(=O)c2ccc(C(=O)N3CCCCC3)cc2)CC1 | > 32 |  |  |  |  |  | 
